Screening data deposited in PubChem by Broad Institute.
Rows were chosen to be rich in hits. Some 5.9% of all compounds tested hit in one or more screens of this group.
GASC1 inh = inhibitors of human demethylase GASC-1 KDM4C; Q9H3R0; GST-KDM4C 2-372, H3K9me3 peptide, LANCE TR-FRET; inhibition, % at 12.5 µM; actives 0.15% (n = 96,000); AID 720574;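 active = mean replicate inhibition above about 25%, with at least 55% of replicates also reaching it, limit read from the data, passing the limit was not always enough; inconclusive = only one of those two conditions met; inactive = neither condition met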
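Material: N-terminal GST-fused human GASC-1 (KDM4C) fragment, residues 2-372. Input: 10 nM enzyme. Incubation: enzyme reaction 30 min, then detection 60 min, both room temperature. Doses: one test concentration per compound. Read-out basis: inhibition from TR-FRET ratio decrease. Detection: LANCE TR-FRET, excitation 340 nm, emissions 618 and 671 nm.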
Pf Dd2 growth = blocks growth of Plasmodium falciparum Dd2 parasites; P. falciparum Dd2 growth, SYBR Green, 72 h; active compounds read low; activity change, % at 10 µM; actives 2.3% (n = 94,000); AID 1159554; in the data active = activity change below about -80%; inconclusive = no clear call, values can overlap the other calls
T cruzi growth-1 = inhibitors of T. cruzi proliferation; actives 5.9% (n = 77,000); inhibition, % at 8.34 µM; AID 624255; T. cruzi beta-gal in NIH3T3, GalScreen luminescence, 90 h;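 active = mean inhibition above about 93%, with at least 55% of replicates each passing it, limit read from the data, passing the limit was not always enough; inconclusive = only one of those two conditions holds; inactive = neither condition holds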
IDH1 mut inh = blocks human IDH1 R132H reductase activity; O75874; diaphorase/resazurin fluorescence, 60 min; inhibition, % at 10 µM; actives 0.18% (n = 70,000); in the data active = inhibition above about 34%; inconclusive = no clear call, values can overlap the other calls; inactive = below about 11%;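 note: 0% = DMSO and 100% = no enzyme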
Target sequence (O75874 whole entry R132H): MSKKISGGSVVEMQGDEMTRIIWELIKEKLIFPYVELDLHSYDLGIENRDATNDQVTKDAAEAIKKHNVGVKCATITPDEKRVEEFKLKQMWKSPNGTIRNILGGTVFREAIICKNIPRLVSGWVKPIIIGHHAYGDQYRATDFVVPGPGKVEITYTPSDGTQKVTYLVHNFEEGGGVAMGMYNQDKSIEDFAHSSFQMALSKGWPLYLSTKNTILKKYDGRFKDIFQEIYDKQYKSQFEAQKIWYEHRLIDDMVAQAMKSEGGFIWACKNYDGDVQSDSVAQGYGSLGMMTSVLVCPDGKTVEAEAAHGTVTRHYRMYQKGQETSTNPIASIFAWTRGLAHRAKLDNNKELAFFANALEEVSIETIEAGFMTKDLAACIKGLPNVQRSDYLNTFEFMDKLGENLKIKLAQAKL
T cruzi growth-2 = blocks T. cruzi growth in NIH3T3 host cells; T. cruzi beta-gal in NIH3T3, GalScreen luminescence, 90 h; shares compounds with T cruzi growth-1; inhibition, % at 8.35 µM; actives 72% (n = 5,600);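 active = mean replicate inhibition above about 95% and at least 55% of replicates individually reaching it, limit read from the data; inconclusive = only one of the two criteria is met; inactive = neither criterion is met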
T cruzi growth-3 = Trypanosoma cruzi proliferation inhibition. shares compounds with T cruzi growth-1. actives 21% (n = 5,600). inhibition, % at 2.09 µM. T. cruzi beta-gal in NIH3T3, GalScreen luminescence, 90 h;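 active = mean inhibition above about 95%, with at least 55% of replicates also reaching it, limit read from the data; inconclusive = meets just one of the two conditions; inactive = meets neither condition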;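 note: plate controls were neutral control median for no effect and positive control median for full effect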
NIH3T3 tox = cytotoxicity in mouse NIH/3T3 fibroblasts; shares compounds with T cruzi growth-1; NIH/3T3 viability, CellTiter-Glo ATP luminescence, 90 h; cytotoxicity (signal decrease), % at 8.35 µM; actives 14% (n = 5,600); AID 651742;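 active = mean signal decrease across replicates above about 35% based on untreated-well scatter, with enough replicates individually passing, limit read from the data; inconclusive = no rule stated though some were filed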;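 note: 0% = median of neutral control wells and 100% = median of positive control wells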
NIH3T3 tox 2 = NIH/3T3 (mouse) viability loss | actives 56% (n = 5,600) | inhibition, % at 24.9 µM | shares compounds with T cruzi growth-1 | NIH/3T3 viability, CellTiter-Glo ATP luminescence, 90 h | AID 651744;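 active = mean loss of cell viability signal at or above a set limit, and enough replicates individually reaching it; inconclusive = meets only the mean limit or only the replicate share; inactive = meets neither condition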;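 note: 0% = median of neutral control wells and 100% = median of positive control wells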
Active calls of the source: *; ? = inconclusive; nt = no result shown.

SMILES	GASC1 inh	Pf Dd2 growth	T cruzi growth-1	IDH1 mut inh	T cruzi growth-2	T cruzi growth-3	NIH3T3 tox	NIH3T3 tox 2
CNS(=O)(=O)c1ccc(NC(=O)c2cc(-c3cccnc3)nc3ccc(Br)cc23)cc1	nt	nt	nt	0	nt	nt	nt	nt
CO[C@@H]1CN(C)C(=O)c2cc(NC(=O)C3CCOCC3)ccc2OC[C@@H](C)N(CC2CC2)C[C@@H]1C	1	-36	99*	0	46	10	-14	6
CC=Cc1ccc2n(c1=O)C[C@H]1[C@H](CO)[C@@H](C(=O)Nc3ccc(-c4ccccc4)cc3)N(C)[C@@H]21 (mixture of isomers)	1	nt	90	nt	nt	nt	nt	nt
CC1(C)Cc2c(c(N3CCCC3)nc3sc4c(NCc5ccco5)ncnc4c23)CO1	nt	nt	nt	0	nt	nt	nt	nt
OC[C@@H]1[C@H](c2ccc(/C=C/c3ccccc3)cc2)[C@H]2CN(CCC(F)(F)F)CCCCN12	nt	-75	101*	nt	79	107*	73*	105*
CC=Cc1ccc2n(c1=O)C[C@@H]1[C@@H](CO)[C@H](C(=O)N3CCc4ccccc4C3)[C@H]2N1CCC (mixture of isomers)	1	-2	103*	nt	30	-13	0	10
C[C@@H]1CCCCO[C@H](CN(C)C(=O)Nc2ccc(F)cc2)[C@H](C)CN([C@H](C)CO)C(=O)c2cc(NC(=O)c3ccccc3)ccc2O1	-2	?	?	nt	102*	62	11	15
O=C(CCCCCCC(=O)Nc1ccccc1O)N/N=C/c1ccc([N+](=O)[O-])s1	nt	nt	nt	0	nt	nt	nt	nt
COc1cccc(-c2ccc([C@H]3[C@H]4CN(C(=O)c5ccc6c(c5)OCO6)CCCCN4[C@H]3CO)cc2)c1	-4	-47	76	nt	nt	nt	nt	nt
O=C(CN1CCOCC1)N1CCCCN2[C@@H](CO)[C@@H](c3ccc(C#Cc4ccccc4F)cc3)[C@@H]2C1	-1	7	107*	nt	98*	60	?	100*
CCC(=O)NC[C@H]1[C@@H](c2ccc(C3=CCCC3)cc2)[C@@H](CO)N1C(C)=O	2	1	77	nt	nt	nt	nt	nt
O=S(=O)(c1ccccc1)N1CCCCN2[C@H](CO)[C@@H](c3ccc(-c4ccccc4)cc3)[C@@H]2C1	1	5	49	nt	nt	nt	nt	nt
C[C@@H]1CN([C@@H](C)CO)S(=O)(=O)c2ccc(/C=C/c3ccccc3)cc2O[C@@H]1CN(C)C(=O)Nc1cccc(F)c1	0	-54	127*	0	101*	105*	?	29*
Cc1ccc(-c2ccc3c(c2)O[C@H](CN(C)Cc2ccccn2)[C@@H](C)CN([C@@H](C)CO)S3(=O)=O)cc1	1	-55	117*	nt	103*	68	83*	104*
OC[C@H]1[C@@H](c2ccc(-c3ccccc3)cc2)[C@@H]2CN(CCC(F)(F)F)CCCCN12	0	-66	65	nt	nt	nt	nt	nt
COc1ccccc1S(=O)(=O)N(C)C[C@@H]1Oc2cc(C#CCC(C)C)ccc2S(=O)(=O)N([C@@H](C)CO)C[C@H]1C	2	-89*	?	1	97*	108*	24	41*
COc1cccc2c1NC1CC(C)CCC1C2(C)C (stereo not given)	nt	nt	nt	-1	nt	nt	nt	nt
CSc1n[nH]c(=O)c2cc(C)nn12	nt	nt	nt	0	nt	nt	nt	nt
C[C@@H]1CN([C@@H](C)CO)C(=O)c2cc(NC(=O)Cc3ccccc3)ccc2O[C@@H]1CN(C)Cc1ccc(-c2ccccc2)cc1	0	15	?	nt	111*	59	12	95*
Cc1ccc(-c2ccc3c(c2)O[C@H](CN(C)C(=O)Nc2ccccc2)[C@H](C)CN([C@H](C)CO)S3(=O)=O)cc1	1	-27	nt	0	nt	nt	nt	nt
C[C@@H]1CN([C@@H](C)CO)S(=O)(=O)c2ccc(C#Cc3ccccc3F)cc2O[C@H]1CN(C)C(=O)Cc1ccccc1	-3	-69	120*	0	102*	110*	56*	92*
C[C@@H]1CCCCO[C@H](CN(C)Cc2ccc(C(F)(F)F)cc2)[C@H](C)CN([C@H](C)CO)C(=O)c2cc(NC(=O)Nc3cccc4ccccc34)ccc2O1	-9	-68	?	1	105*	117*	13	10
CCc1cccc(C)c1NC(=O)CSc1nc2cc(C)cc(-n3nc4ccccc4n3)c2o1	nt	nt	nt	0	nt	nt	nt	nt
